# In ChEMBL document CHEMBL4823320, “SAR of novel benzothiazoles targeting an allosteric pocket of DENV and ZIKV NS2B/NS3 proteases” (Bioorg Med Chem, 2021):
# How the values were obtained:
# Nonstructural protein 3 = Nonstructural protein 3 (Zika virus, UniProt A0A024AXB9); assay: Inhibition of ZIKV NS2B-NS3 protease expressed in Escherichia coli BL21(DE3) using Boc-Gly-Arg-Arg-AMC as substrate by FRET assay
# Summary of the method: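 His-tagged ZIKV NS2B/NS3 protease in 50 mM Tris pH 9.0, 20% glycerol, 1 mM CHAPS with 100 µM Boc-Gly-Arg-Arg-AMC. Dilution series 0.01–100 µM, read every 30 s for 10 min at 25 °C. IC50 from a four-parameter fit of hydrolysis rate; mean ± SD of ≥3 independent measurements.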
# [1] = molecular target: Genome polyprotein (dengue virus type 2) (UniProt P29990); assay: Inhibition of DENV2 NS2B-NS3 protease expressed in Escherichia coli BL21(DE3) using Boc-Gly-Arg-Arg-AMC as substrate at 20 uM by FRET assay
# Summary of the method: (§1)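 His-tagged NS2B/NS3 protease, purified by Ni affinity and size exclusion, in 50 mM Tris pH 9.0, 20% glycerol, 1 mM CHAPS with 100 µM Boc-Gly-Arg-Arg-AMC. Fluorescence is read every 30 s for 10 min at 25 °C. Percent inhibition is at a single inhibitor concentration of 20, 100 or 200 µM; ≥3 independent measurements.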
# [2] = molecular target: Nonstructural protein 3 (Zika virus) (UniProt A0A024AXB9); assay: Inhibition of ZIKV NS2B-NS3 protease expressed in Escherichia coli BL21(DE3) using Boc-Gly-Arg-Arg-AMC as substrate at 20 uM by FRET assay; summary of the method: as §1
# Genome polyprotein = Genome polyprotein (dengue virus type 2, UniProt P29990); assay: Inhibition of DENV2 NS2B-NS3 protease expressed in Escherichia coli BL21(DE3) using Boc-Gly-Arg-Arg-AMC as substrate by FRET assay
# Summary of the method: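 Recombinant His-tagged NS2B/NS3 protease, expressed in E. coli BL21-Gold (DE3) (1 mM IPTG, 20 °C, 16 h) and purified by Ni affinity and size exclusion. Assayed in 50 mM Tris pH 9.0, 20% glycerol, 1 mM Chaps, with 100 μM Boc-Gly-Arg-Arg-AMC. Fluorescence read every 30 s for 10 min at 25 °C; inhibitor 0.01–100 μM. IC50 from a four-parameter fit of hydrolysis rate; ≥3 independent experiments.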
# Trypsin (Homo sapiens) = Trypsin (Homo sapiens) (UniProt P07477+P07478+P35030); assay: Inhibition of Trypsin (unknown origin) assessed as residual enzyme activity at 20 uM by FRET assay relative to control; assay type: protein assay
# Summary of the method: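 Trypsin in 50 mM Tris pH 8.0, 100 mM NaCl, 5 mM EDTA with 40 µM Z-Phe-Arg-AMC. Compound at 20 µM, read every 30 s for 10 min at 25 °C. Residual activity is relative to DMSO control; mean ± SD, ≥3 independent measurements.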
# [3] = molecular target: Prothrombin (Homo sapiens) (UniProt P00734); assay: Inhibition of Thrombin (unknown origin) assessed as residual enzyme activity at 20 uM by FRET assay relative to control
# Summary of the method: (§2)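 Compound at 20 µM, read every 30 s for 10 min at 25 °C. Residual activity is relative to DMSO control; mean ± SD, ≥3 independent measurements.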
# [4] = molecular target: Chymotrypsin (Homo sapiens) (UniProt Q99895+P17538+P40313+Q6GPI1); assay: Inhibition of Chymotrypsin (unknown origin) assessed as residual enzyme activity at 20 uM by FRET assay relative to control; assay type: protein assay
# Summary of the method: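 α-Chymotrypsin in 50 mM Tris pH 8.0, 100 mM NaCl with Succ-Leu-Tyr-AMC. Compound at 20 µM, read every 30 s for 10 min at 25 °C. Residual activity is relative to DMSO control; mean ± SD, ≥3 independent measurements.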
# [5] = molecular target: Urokinase-type plasminogen activator (Homo sapiens) (UniProt P00749); assay: Inhibition of Urokinase plasminogen activator (unknown origin) assessed as residual enzyme activity at 20 uM by FRET assay relative to control
# Summary of the method: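 Urokinase plasminogen activator in 50 mM Tris pH 7.4, 50 mM NaCl, 0.5 mM EDTA with 240 µM Z-Gly-Gly-Arg-AMC. Compound at 20 µM, read every 30 s for 10 min at 25 °C. Residual activity is relative to DMSO control; mean ± SD, ≥3 independent measurements.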
# [6] = system: Severe acute respiratory syndrome coronavirus 2; assay: Inhibition of SARS-CoV-2 Main protease assessed as residual enzyme activity at 20 uM by FRET assay relative to control
# Summary of the method: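 Compound at 20 μM; fluorescence read every 30 s for 10 min at 25 °C. Residual activity expressed relative to DMSO control; mean of ≥3 independent measurements.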
# [7] = Inhibition of Rhodesain (unknown origin) assessed as residual enzyme activity at 20 uM by FRET assay relative to control
# Summary of the method: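 Compound at 20 µM, fluorescence read every 30 s for 10 min at 25 °C. Residual activity is relative to DMSO control; mean ± SD, ≥3 independent measurements.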
# [8] = molecular target: T1, Sortase A (Staphylococcus aureus) (UniProt Q9S446); assay: Inhibition of staphylococcus aureus Sortase A protease assessed as residual enzyme activity at 20 uM by FRET assay relative to control; summary of the method: as §2
# T1 sequence (whole entry): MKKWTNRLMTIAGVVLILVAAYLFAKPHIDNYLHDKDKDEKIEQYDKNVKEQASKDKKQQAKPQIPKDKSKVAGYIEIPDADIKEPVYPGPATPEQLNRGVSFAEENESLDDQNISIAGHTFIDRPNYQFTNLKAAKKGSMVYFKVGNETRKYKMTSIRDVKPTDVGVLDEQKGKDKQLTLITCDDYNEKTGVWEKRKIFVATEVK
# [9] = Chemical stability of compound in tris assay buffer at pH 9 measured after 15 mins by HPLC/MS analysis; assay type: physicochemical; details: pH 9, 0.25 h
# Summary of the method: (§3)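 Compound incubated in protease assay buffer (Tris pH 9.0) under simulated assay conditions and analysed by HPLC/MS after 15 min, 90 min and 20 h. Stability is the compound peak integral in the 210 nm UV trace as a proportion of the total integral.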
# [10] = Chemical stability of compound in tris assay buffer at pH 9 measured after 90 mins by HPLC/MS analysis; assay type: physicochemical; details: pH 9, 1.5 h; summary of the method: as §3
# [11] = Chemical stability of compound in tris assay buffer at pH 9 measured after 20 hrs by HPLC/MS analysis; assay type: physicochemical; details: pH 9, 20 h; summary of the method: as §3
# [12] = Chemical stability of compound in cell culture conditions at pH 7.4 HEPES buffer measured after 15 mins by HPLC/MS analysis; assay type: physicochemical; details: read-out: Stabilty
# Summary of the method: (§4)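 Compound incubated under simulated cell-assay conditions (HEPES pH 7.4) and analysed by HPLC/MS after 15 min, 90 min and 20 h. Stability is the compound peak integral in the 210 nm UV trace as a fraction of the total integral.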
# [13] = Chemical stability of compound in cell culture conditions at pH 7.4 HEPES buffer measured after 90 mins by HPLC/MS analysis; assay type: physicochemical; details: read-out: Stabilty; summary of the method: as §4
# [14] = Chemical stability of compound in cell culture conditions at pH 7.4 HEPES buffer measured after 20 hrs by HPLC/MS analysis; assay type: physicochemical; details: read-out: Stabilty; summary of the method: as §4
smiles,measurement,setting,value
CC[C@H](C)[C@H](NS(=O)(=O)c1ccc(C)cc1)C(=O)Nc1nc2cc(O)c(O)cc2s1,IC50,Nonstructural protein 3,5.35 µM
same,inhibition,[1],33%
O=C(Nc1ccccc1)[C@@H]1CCCN1C(=O)c1cc2cc(O)c(O)cc2[nH]1,inhibition,[2],44%
same,inhibition,[1],36%
O=C(Nc1nc2cc(O)c(O)cc2s1)c1ccc(Cl)c(Cl)c1,inhibition,[2],39%
same,IC50,Genome polyprotein,4.86 µM
O=C(Nc1nc2cc(O)c(O)cc2s1)c1ccc(-c2ccccc2)cc1,IC50,Nonstructural protein 3,1.22 µM
same,IC50,Genome polyprotein,7.8 µM
O=C(Nc1ccccc1)[C@@H]1CCCN1C(=O)c1cc2cc(O)c(O)cc2o1,IC50,Nonstructural protein 3,2.43 µM
same,IC50,Genome polyprotein,6.43 µM
same,Activity,Trypsin (Homo sapiens),88%
same,Activity,[3],81%
same,Activity,[4],78%
same,Activity,[5],82%
same,Activity,[6],99%
same,Activity,[7],93%
same,Activity,[8],81%
same,Stabilty,[9],83%
same,Stabilty,[10],83%
same,Stabilty,[11],83%
same,remaining at 0.25 h,[12],95%
same,remaining at 1.5 h,[13],95%
same,remaining at 20 h,[14],95%
O=C(Nc1ccccc1)c1cc2cc(O)c(O)cc2s1,IC50,Nonstructural protein 3,1.59 µM
same,IC50,Genome polyprotein,2.73 µM
Cc1ccc(S(=O)(=O)N[C@@H](Cc2ccccc2)C(=O)Nc2nc3cc(O)c(O)cc3s2)cc1,IC50,Nonstructural protein 3,3.66 µM
same,inhibition,[1],33%
O=C(Nc1ccccc1)c1cnc2cc(O)c(O)cc2c1,IC50,Nonstructural protein 3,6.38 µM
same,IC50,Genome polyprotein,3.63 µM
Cc1ccc(S(=O)(=O)N[C@H](C)C(=O)Nc2nc3cc(O)c(O)cc3s2)cc1,inhibition,[2],26%
same,inhibition,[1],14%
O=C(Nc1nc2cc(O)c(O)cc2s1)C(c1ccc(O)cc1)c1ccc(O)cc1,inhibition,[2],54%
same,inhibition,[1],45%
O=C(Nc1ccccc1)[C@@H]1CCCN1C(=O)c1cnc2cc(O)c(O)cc2c1,inhibition,[2],44%
same,inhibition,[1],23%
O=C(Nc1ccccc1)c1cc2cc(O)c(O)cc2[nH]1,IC50,Nonstructural protein 3,3.44 µM
same,IC50,Genome polyprotein,6.9 µM
O=C(Nc1nc2ccc([N+](=O)[O-])cc2s1)c1ccc(I)cc1,inhibition,[2],49%
same,inhibition,[1],36%
O=C(N[C@@H](Cc1ccc(O)cc1)C(=O)Nc1nc2cc(O)c(O)cc2s1)c1ccccc1,IC50,Nonstructural protein 3,4.59 µM
same,inhibition,[1],63%
O=C(Nc1ccccc1)[C@@H]1CCCN1C(=O)c1nc2cc(O)c(O)cc2s1,IC50,Nonstructural protein 3,4 µM
same,IC50,Genome polyprotein,11.6 µM
O=C(Nc1ccccc1)c1nc2cc(O)c(O)cc2s1,IC50,Nonstructural protein 3,9.19 µM
same,IC50,Genome polyprotein,27 µM
same,Stabilty,[9],95%
same,Stabilty,[10],94%
same,Stabilty,[11],88%
same,remaining at 0.25 h,[12],95%
same,remaining at 1.5 h,[13],95%
same,remaining at 20 h,[14],95%
Cc1ccc(S(=O)(=O)N[C@@H](C)C(=O)Nc2nc3cc(O)c(O)cc3s2)cc1,IC50,Nonstructural protein 3,6.48 µM
same,inhibition,[1],39%
O=C(CCNC(=O)c1ccccc1)Nc1nc2cc(O)c(O)cc2s1,inhibition,[2],38%
same,inhibition,[1],23%
O=C(Nc1nc2cc(O)c(O)cc2s1)c1ccccc1,IC50,Nonstructural protein 3,9.19 µM
same,IC50,Genome polyprotein,27 µM
same,Activity,Trypsin (Homo sapiens),80%
same,Activity,[3],75%
same,Activity,[4],77%
same,Activity,[5],100%
same,Activity,[6],90%
same,Activity,[7],91%
same,Activity,[8],57%
same,Stabilty,[9],67%
same,Stabilty,[10],61%
same,Stabilty,[11],83%
same,remaining at 0.25 h,[12],95%
same,remaining at 1.5 h,[13],95%
same,remaining at 20 h,[14],95%
Cc1ccc(S(=O)(=O)N2CCC[C@@H]2C(=O)Nc2nc3cc(O)c(O)cc3s2)cc1,Activity,Trypsin (Homo sapiens),96%
same,Activity,[3],97%
same,Activity,[4],100%
same,Activity,[5],100%
same,Activity,[6],94%
same,Activity,[7],93%
same,Activity,[8],83%
O=C(Nc1nc2cc(O)c(O)cc2s1)c1ccc(Cl)cc1,IC50,Nonstructural protein 3,6.66 µM
same,IC50,Genome polyprotein,5.97 µM
"Cc1ccc(S(=O)(=O)NC(CSCc2ccccc2)C(=O)Nc2nc3cc(O)c(O)cc3s2)cc1 (single isomer, unassigned)",IC50,Nonstructural protein 3,2.13 µM
same,inhibition,[1],57%
CCN(CC)C(=O)C[C@H](NC(=O)c1ccccc1)C(=O)Nc1nc2cc(O)c(O)cc2s1,inhibition,[2],13%
same,inhibition,[1],16%
O=C(C[C@H](NC(=O)c1ccccc1)C(=O)Nc1nc2cc(O)c(O)cc2s1)Nc1ccccc1,IC50,Nonstructural protein 3,5.48 µM
same,IC50,Genome polyprotein,9.95 µM
O=C(CN(C(=O)c1ccccc1)c1ccccc1)Nc1nc2cc(O)c(O)cc2s1,IC50,Nonstructural protein 3,2.07 µM
same,inhibition,[1],56%
O=C(Nc1ccccc1)[C@@H]1CCCN1C(=O)c1cc2c(O)cc(O)cc2o1,IC50,Nonstructural protein 3,20.1 µM
same,IC50,Genome polyprotein,27.7 µM
O=C(Nc1ccc(I)cc1)c1nc2cc(O)c(O)cc2s1,IC50,Nonstructural protein 3,1.3 µM
same,IC50,Genome polyprotein,2.48 µM
O=C(Nc1nc2cc(O)c(O)cc2s1)C(c1ccc(Cl)cc1)c1ccc(Cl)cc1,IC50,Nonstructural protein 3,0.96 µM
same,inhibition,[1],58%
Cc1ccc(C(=O)Nc2nc3cc(O)c(O)cc3s2)cc1,IC50,Nonstructural protein 3,15.4 µM
same,IC50,Genome polyprotein,6.39 µM
O=C(Nc1ccccc1)[C@@H]1CCCCN1C(=O)c1cc2cc(O)c(O)cc2o1,IC50,Nonstructural protein 3,2.9 µM
same,IC50,Genome polyprotein,4.73 µM
same,Activity,Trypsin (Homo sapiens),95%
same,Activity,[3],93%
same,Activity,[4],77%
same,Activity,[5],94%
same,Activity,[6],57%
same,Activity,[7],90%
same,Activity,[8],74%
O=C(Nc1ccccc1)[C@@H]1CCCN1C(=O)c1ccc2cc(O)c(O)cc2c1,inhibition,[2],42%
same,inhibition,[1],9%
O=[N+]([O-])c1ccc2nc(NC(=S)Nc3ccc(I)cc3)sc2c1,IC50,Nonstructural protein 3,6.51 µM
same,IC50,Genome polyprotein,11.2 µM
O=C(Nc1ccccc1)[C@@H]1CCCN1C(=O)c1cc2cc(O)c(O)cc2s1,IC50,Nonstructural protein 3,3.43 µM
same,IC50,Genome polyprotein,4.01 µM
O=C(O)C[C@H](NC(=O)c1ccccc1)C(=O)Nc1nc2cc(O)c(O)cc2s1,inhibition,[2],45%
same,inhibition,[1],32%
Cc1ccc(S(=O)(=O)N[C@H](C(=O)Nc2nc3cc(O)c(O)cc3s2)C(C)(C)C)cc1,IC50,Nonstructural protein 3,5.74 µM
same,inhibition,[1],44%
